Reference: ChEMBL document CHEMBL2021781, “Dual targeting of histone deacetylase and topoisomerase II with novel bifunctional inhibitors” (J Med Chem, 2012)
Active and inactive are the calls of the source. The rule behind the calls is not given here.

Key:
DU-145 = assay: Antiproliferative activity against human DU145 cells after 72 hrs by MTS assay; format: functional, cell-based; details: DU-145, 72 h
Method in brief: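 DU-145 cells passaged 24 h before dosing and exposed 72 h; compounds from 10 mM DMSO stocks; controls given media with 0.1% DMSO; 37°C, 5% CO2. Viability read by MTS assay, with Trypan Blue staining also used. IC50 from the average of two experiments, each run in triplicate.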

Histone deacetylase 1 = Histone deacetylase 1 (Homo sapiens, UniProt Q13547); assay: Inhibition of HDAC1 in human HeLa cell nuclear extract using Fluor de Lys as substrate after 15 mins by fluorometric analysis
Histone deacetylase 8 = target: T1, Histone deacetylase 8 (Homo sapiens, UniProt Q9BY41); assay: Inhibition of HDAC8 in human HeLa cell nuclear extract using Fluor de Lys as substrate after 15 mins by fluorometric analysis
T1 sequence (Q9BY41 whole entry): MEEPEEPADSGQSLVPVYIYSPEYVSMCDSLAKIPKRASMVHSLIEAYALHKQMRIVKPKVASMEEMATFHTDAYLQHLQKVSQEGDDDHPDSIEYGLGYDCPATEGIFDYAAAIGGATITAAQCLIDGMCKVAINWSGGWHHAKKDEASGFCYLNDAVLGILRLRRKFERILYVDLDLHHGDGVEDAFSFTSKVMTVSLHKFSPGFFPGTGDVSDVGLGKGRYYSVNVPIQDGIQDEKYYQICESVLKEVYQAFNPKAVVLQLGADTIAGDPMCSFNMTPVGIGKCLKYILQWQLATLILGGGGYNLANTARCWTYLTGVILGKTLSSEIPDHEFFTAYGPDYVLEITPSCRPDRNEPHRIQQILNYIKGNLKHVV

MCF7 = assay: Antiproliferative activity against human MCF7 cells after 72 hrs by MTS assay; format: functional, cell-based; details: MCF7, 72 h
[1] = target: DNA topoisomerase 2-alpha (Homo sapiens) (UniProt P11388); assay: Inhibition of Topoisomerase 2 assessed as kinetoplast DNA decatenation at 50 uM after 10 mins by electrophoretic analysis
[2] = target: Histone deacetylase (HDAC1 and HDAC2) (Homo sapiens, UniProt Q13547+Q92769); assay: Inhibition of HDAC1/2 in human HeLa cell nuclear extract using Fluor de Lys as substrate after 15 mins by fluorometric analysis; format: protein assay
SK-MES-1 = assay: Antiproliferative activity against human SKMES1 cells after 72 hrs by MTS assay; format: functional, cell-based; details: SK-MES-1, 72 h
[3] = target: T2, Protein deacetylase HDAC6 (Homo sapiens, UniProt Q9UBN7); assay: Inhibition of HDAC6 in human HeLa cell nuclear extract using Fluor de Lys as substrate after 15 mins by fluorometric analysis
T2 sequence (Q9UBN7 whole entry): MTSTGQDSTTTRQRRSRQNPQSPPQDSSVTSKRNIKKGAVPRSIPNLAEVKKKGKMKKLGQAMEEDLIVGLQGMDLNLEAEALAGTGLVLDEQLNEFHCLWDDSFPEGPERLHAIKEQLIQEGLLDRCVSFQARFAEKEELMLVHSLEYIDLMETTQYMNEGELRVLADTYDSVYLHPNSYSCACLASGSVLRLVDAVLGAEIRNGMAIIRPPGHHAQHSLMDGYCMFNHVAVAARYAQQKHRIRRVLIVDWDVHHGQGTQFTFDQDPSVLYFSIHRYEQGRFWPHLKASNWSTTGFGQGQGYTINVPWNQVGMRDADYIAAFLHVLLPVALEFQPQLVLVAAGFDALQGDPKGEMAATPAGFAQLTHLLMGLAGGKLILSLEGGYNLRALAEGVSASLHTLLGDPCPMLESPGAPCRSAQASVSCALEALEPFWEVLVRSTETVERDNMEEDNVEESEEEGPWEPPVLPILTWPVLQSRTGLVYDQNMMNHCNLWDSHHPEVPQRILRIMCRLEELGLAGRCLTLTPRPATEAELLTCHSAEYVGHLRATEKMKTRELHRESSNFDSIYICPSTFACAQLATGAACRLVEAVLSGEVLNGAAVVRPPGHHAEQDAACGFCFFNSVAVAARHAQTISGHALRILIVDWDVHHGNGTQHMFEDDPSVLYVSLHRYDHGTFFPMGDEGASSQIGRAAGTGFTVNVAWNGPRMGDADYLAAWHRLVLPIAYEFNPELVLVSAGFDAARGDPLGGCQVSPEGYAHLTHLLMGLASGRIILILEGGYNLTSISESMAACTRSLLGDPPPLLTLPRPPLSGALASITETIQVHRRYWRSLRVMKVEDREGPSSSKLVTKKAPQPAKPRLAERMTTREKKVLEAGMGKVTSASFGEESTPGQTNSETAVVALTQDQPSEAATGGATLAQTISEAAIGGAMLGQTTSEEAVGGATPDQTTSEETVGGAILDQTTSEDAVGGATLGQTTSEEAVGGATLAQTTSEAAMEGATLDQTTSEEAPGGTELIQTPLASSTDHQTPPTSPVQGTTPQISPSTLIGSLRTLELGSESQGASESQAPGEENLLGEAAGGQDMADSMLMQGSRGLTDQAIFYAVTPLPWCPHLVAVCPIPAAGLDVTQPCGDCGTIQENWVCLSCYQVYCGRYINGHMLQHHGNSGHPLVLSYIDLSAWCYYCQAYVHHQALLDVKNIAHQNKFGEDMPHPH

[4] = target: DNA topoisomerase 2-alpha (Homo sapiens) (UniProt P11388); assay: Inhibition of topoisomerase 2 in human DU145 cells assessed as stabilization of enzyme-DNA cleavage complex at […] after 72 hrs by immunoblot analysis; format: cell-based; details: DU-145
[5] = Drug uptake in human A549 cell vesicle like body at 1 uM after 4 hrs by confocal microscopic analysis; format: ADME, cell-based; details: a549, 4 h
Method in brief: (§1)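 Cells plated on glass coverslips 24 h beforehand, then incubated in fresh medium with compound at 1 μM for 4 h. Washed with PBS, coverslips mounted and imaged by confocal microscopy at 488 nm excitation. DU-145 (prostate carcinoma) shown in main text; A549 lung tumour cells treated likewise.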

[6] = target: DNA topoisomerase 2-alpha (Homo sapiens) (UniProt P11388); assay: Inhibition of topoisomerase 2 in human DU145 cells assessed as stabilization of enzyme-DNA cleavage complex at […] after 30 mins by immunoblot analysis; format: cell-based; details: DU-145
[7] = target: T3, Histone deacetylase (Homo sapiens) (UniProt Q13547+O15379+Q9UBN7+Q92769+Q9UQL6+Q8WUI4+Q9BY41+Q96DB2+P56524+Q9UKV0+Q969S8); assay: Inhibition of HDAC in human DU145 cells assessed as upregulation of p21 expression at IC50 concentration after 4 hrs by Western blot analysis relative to control; format: cell-based; details: DU-145
Method in brief: (§2)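 Lysed in RIPA with protease inhibitors, cleared 14,000 RPM at 4°C. Immunoblotted, probing acetylated versus total tubulin; p21 also checked. Near-infrared detection at 700/800 nm.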

[8] = Drug uptake in human DU145 cell vesicle like body at 1 uM after 4 hrs by confocal microscopic analysis; format: ADME, cell-based; details: du-145, 4 h; method in brief: as §1
[9] = target: T4, Protein deacetylase HDAC6 (Homo sapiens) (UniProt Q9UBN7); details: DU-145, 10 uM
T4 sequence (whole entry): T2 sequence (Q9UBN7 whole entry)

[10] = target: T3, Histone deacetylase (Homo sapiens); assay: Inhibition of HDAC in human DU145 cells assessed as upregulation of p21 expression at 5 times IC50 concentration after 4 hrs by Western blot analysis relative to control; format: cell-based; details: DU-145; method in brief: as §2
[11] = target: T3, Histone deacetylase (Homo sapiens); assay: Inhibition of HDAC in human DU145 cells assessed as histone H4 acetylation after 24 hrs by Western blot analysis; format: cell-based; details: DU-145
Method in brief: (§3)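 DU-145 cells passaged 24 h before dosing, then exposed 24 h to compound in growth medium (final DMSO 0.1%); controls received 0.1% DMSO. Lysed in RIPA with protease inhibitors at 4°C, cleared at 14,000 × g. Protein quantified against BSA, boiled, transferred to nitrocellulose. Probed for acetyl-H3, acetyl-H4 and p21waf1 with actin loading control; read by near-infrared scanning at 700/800 nm.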

[12] = Drug uptake in human A549 cell nucleus at 1 uM after 4 hrs by confocal microscopic analysis; format: ADME, cell-based; details: a549, 4 h; method in brief: as §1
[13] = target: T4, Protein deacetylase HDAC6 (Homo sapiens); assay: Inhibition of HDAC6-mediated tubulin acetylation in human DU145 cells at 500 nM after 4 hrs by Western blot analysis; format: cell-based; details: DU-145; method in brief: as §2
[14] = Drug uptake in human A549 cell perinuclear region at 1 uM after 4 hrs by confocal microscopic analysis; format: ADME, cell-based; details: a549, 4 h
Method in brief: (§4)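 Cells plated on glass coverslips 24 h ahead, then given fresh media with compound at 1 μM for 4 h. After a PBS wash, coverslips were mounted and intracellular distribution imaged by confocal microscopy, excitation 488 nm. Done in DU-145 cells, with A549 lung tumor cells also examined.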

[15] = Drug uptake in human DU145 cell nucleus at 1 uM after 4 hrs by confocal microscopic analysis; format: ADME, cell-based; details: du-145, 4 h; method in brief: as §1
[16] = target: T3, Histone deacetylase (Homo sapiens); assay: Inhibition of HDAC in human DU145 cells assessed as histone H3 hyperacetylation at 0.1 to 0.5 uM after 24 hrs by Western blot analysis; format: cell-based; details: DU-145; method in brief: as §3
[17] = target: DNA topoisomerase 2-alpha (Homo sapiens) (UniProt P11388); assay: Inhibition of topoisomerase 2 in human DU145 cells assessed as stabilization of enzyme-DNA cleavage complex at 90 nM after 30 mins by immunoblot analysis; format: cell-based; details: DU-145
[18] = target: T3, Histone deacetylase (Homo sapiens); assay: Inhibition of HDAC in human DU145 cells assessed as upregulation of p21waf1 protein expression at 0.1 uM after 24 hrs by Western blot analysis; format: cell-based; details: DU-145; method in brief: as §3
[19] = Drug uptake in human DU145 cell perinuclear region at 1 uM after 4 hrs by confocal microscopic analysis; format: ADME, cell-based; details: du-145, 4 h; method in brief: as §4
[20] = target: T4, Protein deacetylase HDAC6 (Homo sapiens); assay: Inhibition of HDAC6-mediated tubulin acetylation in human DU145 cells at 90 nM after 4 hrs by Western blot analysis; format: cell-based; details: DU-145
Method in brief: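 DU-145 cells passaged 24 h before dosing, then treated 4 h, with no more than 0.1% DMSO including controls. Lysis in RIPA buffer with protease inhibitors, protein quantified against a BSA standard, SDS-PAGE and transfer. Blots probed with rabbit anti-tubulin and mouse anti-acetyl tubulin, read by near-infrared imaging at 700/800 nm.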

[21] = target: DNA topoisomerase 2-alpha (Homo sapiens) (UniProt P11388); assay: Inhibition of topoisomerase 2 in human DU145 cells assessed as stabilization of enzyme-DNA cleavage complex at 90 nM after 72 hrs by immunoblot analysis; format: cell-based; details: DU-145

Sequence of Histone deacetylase 1 (Q13547 whole entry): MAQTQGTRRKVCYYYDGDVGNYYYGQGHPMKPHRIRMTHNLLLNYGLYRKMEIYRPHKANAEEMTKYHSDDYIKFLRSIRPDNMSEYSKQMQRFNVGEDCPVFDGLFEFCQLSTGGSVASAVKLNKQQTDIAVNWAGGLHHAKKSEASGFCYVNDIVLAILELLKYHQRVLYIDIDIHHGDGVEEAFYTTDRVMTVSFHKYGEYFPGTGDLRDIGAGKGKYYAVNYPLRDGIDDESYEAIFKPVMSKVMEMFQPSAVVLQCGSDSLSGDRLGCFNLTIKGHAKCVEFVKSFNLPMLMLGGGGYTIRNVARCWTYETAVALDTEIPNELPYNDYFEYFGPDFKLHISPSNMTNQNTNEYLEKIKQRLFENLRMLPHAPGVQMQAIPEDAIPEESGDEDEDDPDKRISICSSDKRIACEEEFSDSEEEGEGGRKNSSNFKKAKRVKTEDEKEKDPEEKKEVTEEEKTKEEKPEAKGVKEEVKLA
Sequence of DNA topoisomerase 2-alpha (Homo sapiens) (P11388 whole entry): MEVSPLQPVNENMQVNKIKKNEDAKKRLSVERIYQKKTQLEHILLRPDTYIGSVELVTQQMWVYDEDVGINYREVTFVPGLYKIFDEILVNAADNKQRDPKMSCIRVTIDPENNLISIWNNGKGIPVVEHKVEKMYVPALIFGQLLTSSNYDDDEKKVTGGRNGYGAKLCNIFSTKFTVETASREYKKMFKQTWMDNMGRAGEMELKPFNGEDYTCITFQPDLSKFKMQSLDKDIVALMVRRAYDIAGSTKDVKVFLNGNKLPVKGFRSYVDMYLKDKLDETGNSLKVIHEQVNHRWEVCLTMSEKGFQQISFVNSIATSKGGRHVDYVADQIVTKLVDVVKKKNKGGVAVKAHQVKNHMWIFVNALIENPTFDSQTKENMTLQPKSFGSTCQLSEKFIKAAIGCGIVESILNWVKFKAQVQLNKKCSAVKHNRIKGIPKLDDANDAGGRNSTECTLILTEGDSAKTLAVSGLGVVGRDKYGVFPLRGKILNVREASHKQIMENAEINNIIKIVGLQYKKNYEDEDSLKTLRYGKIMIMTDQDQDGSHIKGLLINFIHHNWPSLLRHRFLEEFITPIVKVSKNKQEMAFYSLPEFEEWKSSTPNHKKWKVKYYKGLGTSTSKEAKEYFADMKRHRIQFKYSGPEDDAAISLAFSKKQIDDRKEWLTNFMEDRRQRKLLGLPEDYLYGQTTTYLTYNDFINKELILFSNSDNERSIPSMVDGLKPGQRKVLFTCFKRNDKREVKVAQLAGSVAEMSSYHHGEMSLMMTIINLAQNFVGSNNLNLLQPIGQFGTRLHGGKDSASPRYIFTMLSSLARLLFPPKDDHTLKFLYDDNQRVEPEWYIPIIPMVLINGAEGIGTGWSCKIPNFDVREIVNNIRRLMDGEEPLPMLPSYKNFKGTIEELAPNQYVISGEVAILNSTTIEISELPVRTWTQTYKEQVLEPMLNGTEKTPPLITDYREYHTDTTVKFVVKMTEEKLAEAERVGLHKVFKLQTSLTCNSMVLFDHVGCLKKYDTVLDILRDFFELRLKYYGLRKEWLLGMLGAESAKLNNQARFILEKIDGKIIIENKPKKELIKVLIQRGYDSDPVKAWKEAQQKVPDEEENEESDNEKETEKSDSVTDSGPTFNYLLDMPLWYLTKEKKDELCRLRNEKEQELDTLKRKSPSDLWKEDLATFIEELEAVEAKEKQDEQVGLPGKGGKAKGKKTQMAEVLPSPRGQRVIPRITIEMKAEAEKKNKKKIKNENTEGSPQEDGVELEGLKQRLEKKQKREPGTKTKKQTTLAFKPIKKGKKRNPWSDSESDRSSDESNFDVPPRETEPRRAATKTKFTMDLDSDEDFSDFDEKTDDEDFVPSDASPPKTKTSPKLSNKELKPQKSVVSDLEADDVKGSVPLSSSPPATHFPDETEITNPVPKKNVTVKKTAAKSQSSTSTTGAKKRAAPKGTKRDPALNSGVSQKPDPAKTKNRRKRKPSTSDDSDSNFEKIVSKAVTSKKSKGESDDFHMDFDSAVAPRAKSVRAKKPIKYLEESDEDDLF

SMILES | IC50 (DU-145) [nM] | IC50 (Histone deacetylase 1) [nM] | IC50 (Histone deacetylase 8) [nM] | IC50 (MCF7) [nM] | inhibition [1] | IC50 [2] [nM] | IC50 (SK-MES-1) [nM] | IC50 [3] [nM] | Activity [7] | Activity [10] | further results
COc1cccc2c1C(=O)c1c(O)c3c(c(O)c1C2=O)C[C@@](O)(C(C)=O)C[C@@H]3O[C@H]1C[C@H](NCc2ccc(-c3cn(CCCCCCCC(=O)NO)nn3)cc2)[C@H](O)[C@H](C)O1 | 2060 | 11 | 379 | 14800 | Active | 4.2 | 2610 | 19 |  |  | 
O=C(CCCCCCC(=O)Nc1ccccc1)NO [VORINOSTAT] | 2120 |  |  |  |  |  |  |  |  |  | 
COc1cccc2c1C(=O)c1c(O)c3c(c(O)c1C2=O)C[C@@](O)(C(C)=O)C[C@@H]3O[C@H]1C[C@H](NCc2ccc(-c3cn(CCCCC(=O)NO)nn3)cc2)[C@H](O)[C@H](C)O1 | 5390 | 4600 |  | 24500 | Active | 89.9 | 15300 | 555 |  |  | 
COc1cccc2c1C(=O)c1c(O)c3c(c(O)c1C2=O)C[C@@](O)(C(C)=O)C[C@@H]3O[C@H]1C[C@H](NCc2ccc(-c3cn(CCCCCCC(=O)NO)nn3)cc2)[C@H](O)[C@H](C)O1 | 2920 | 8 | 710 | 10600 | Active | 0.9 | 3310 | 20 |  |  | 
COc1cccc2c1C(=O)c1c(O)c3c(c(O)c1C2=O)C[C@@](O)(C(C)=O)C[C@@H]3O[C@H]1C[C@H](NCc2ccc(-c3cn(CCCCCC(=O)NO)nn3)cc2)[C@H](O)[C@H](C)O1 | 1610 |  | 4130 | 13400 | Active |  | 4680 | 30 | inactive | inactive | inhibition [4]: inactive; Drug uptake [5]: Active; inhibition [6]: Active; Drug uptake [8]: Active; inhibition [9]: Active
COc1cccc2c1C(=O)c1c(O)c3c(c(O)c1C2=O)C[C@@](O)(C(C)=O)C[C@@H]3O[C@H]1C[C@H](N)[C@H](O)[C@H](C)O1 [DAUNORUBICIN] | 90 |  |  | 950 | Active |  | 170 |  | inactive | inactive | inhibition [11]: Dose-dependent effect; Drug uptake [12]: Active; inhibition [13]: Active; Drug uptake [14]: Active; Drug uptake [15]: Active; inhibition [16]: Active; inhibition [17]: Active; inhibition [18]: inactive; Drug uptake [19]: Active; inhibition [20]: inactive; inhibition [21]: Active
